ChEMBL document CHEMBL2440039, “Synthesis and pharmacological evaluation of novel N-aryl-3,4-dihydro-1'H-spiro[chromene-2,4'-piperidine]-1'-carboxamides as TRPM8 antagonists” (Bioorg Med Chem, 2013)

Tests used:
[1] = Metabolic stability in cynomolgus monkey liver microsomes assessed as compound remaining at 1 uM after 60 mins by LC/MS/MS analysis; assay type: ADME, Macaca fascicularis, Microsome; details: read-out: Stability
Procedure, shortened: (§1)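 Liver microsomes (1.0 mg/mL protein) from male CD1 mouse, Wistar rat, Beagle dog, Cynomolgus monkey, or pooled human. Test item 1.0 µM in KH2PO4 buffer pH 7.4 with 2.0 mM NADPH (final) at 37 °C for 60 min, stopped with TBME. Extract read by LC/MS/MS as area ratio to internal standard. Percent remaining is 60 min relative to 0 min.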

[2] = Metabolic stability in CD-1 mouse liver microsomes assessed as compound remaining at 1 uM after 60 mins by LC/MS/MS analysis; assay type: ADME, Microsome; details: read-out: Stability; procedure, shortened: as §1
Mus musculus [3] = experiment: Inhibition of oxaliplatin-induced peripheral neuropathic pain in acetone spray-induced cold allodynia C57/BL6 mouse model assessed as inhibition of nocifensive paw licking behavior at 30 mg/kg, po; assay type: functional
Procedure, shortened: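 Male C57/BL6 mice (20–30 g) received oxaliplatin (3 mg/kg ip, in 5% glucose, 10 ml/kg) and were tested for cold allodynia 3 days later. Compound was dosed po 30 min before acetone spray, with 0.5% MC as vehicle. Nocifensive paw licking/flicking was scored. Analysis was one-way ANOVA with Bonferroni versus vehicle.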

[4] = Metabolic stability in human liver microsomes assessed as compound remaining at 1 uM after 60 mins by LC/MS/MS analysis; assay type: ADME, Microsome; details: read-out: Stability; procedure, shortened: as §1
[5] = Metabolic stability in Beagle dog liver microsomes assessed as compound remaining at 1 uM after 60 mins by LC/MS/MS analysis; assay type: ADME, Canis lupus familiaris, Microsome; details: read-out: Stability; procedure, shortened: as §1
Mus musculus [6] = experiment: Inhibition of icilin-induced wet dog shakes in C57/BL6 mouse at 30 mg/kg, po administered 30 mins prior to icilin-challenge measured for 30 mins; assay type: functional
Procedure, shortened: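 Male C57/BL6 mice (20–30 g) acclimatized in a bell jar 10 min daily for 3 days. Icilin 30 mg/kg ip in 20% DMSO / 1% Tween 80. Compound given po 30 min before icilin, vehicle 0.5% MC. Wet dog shakes counted for 30 min after icilin. One-way ANOVA with Bonferroni test.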

Rattus norvegicus [7] = experiment: AUC (0 to t) in Sprague-Dawley rat at 10 mg/kg, po; assay type: ADME, organism-based, Plasma; parameters: dose 10 mg/kg, route oral; details: in vivo
Procedure, shortened: (§2)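 Male SD rats (180–220 g, n=3), fasted overnight, single oral gavage dose as suspension in 1% Tween 80 / 0.5% w/v methyl cellulose in water. Blood (K2EDTA) drawn 0.5–24 h post dose. Plasma taken by liquid–liquid extraction with internal standard and measured by achiral LC/MS/MS. Values given as mean ± SD.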

[8] = molecular target: Transient receptor potential cation channel subfamily V member 1 (Homo sapiens, UniProt Q8NER1); experiment: Antagonist activity at human TRPV1 expressed in CHO cells assessed as inhibition of capsaicin-induced 45Ca2+ uptake incubated for 10 mins prior to capsaicin-challenge measured after 2 to 5 mins by liquid scintillation counting analysis; assay type: cell-based
Procedure, shortened: (§3)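 CHO cells stably expressing human TRPA1, TRPV1, TRPV3 or TRPV4. Temperature 30 °C for TRPV1, 32 °C for TRPV3, 25 °C for TRPV4 and TRPA1. Compound preincubated 10 min, then 45Ca2+ (5 µCi/mL final) and agonist added. Wash after 2–5 min, lyse, scintillation count. TRPV1 IC50 from six-point curves in at least two experiments. TRPA1, TRPV3 and TRPV4 run in duplicate as % inhibition at 1.0 µM.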

Rattus norvegicus [9] = experiment: Inhibition of acetone spray-induced cold allodynia in Sprague-Dawley rat chronic constriction injury model at 10 mg/kg, po after 3 hrs; assay type: functional
Procedure, shortened: (§4)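 Male SD rats (160–200 g) with sciatic nerve chronic constriction injury under ketamine/xylazine, tested 7 days later at 21 ± 0.5 °C. Oral dose, vehicle 0.5% MC. Acetone 100 µl sprayed on ipsilateral paw, repeated 3–5 times at 5 min intervals. Flinches and licking counted over 2 min at 0, 0.5, 1, 2 and 3 h, scored clinically.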

[10] = molecular target: Transient receptor potential cation channel subfamily V member 4 (Homo sapiens) (UniProt Q9HBA0); experiment: Antagonist activity at human TRPV4 expressed in CHO cells assessed as inhibition of 4alphaPDD-induced 45Ca2+ uptake at 1 uM incubated for 10 mins prior to 4alphaPDD-challenge measured after 2 to 5 mins by liquid scintillation counting analysis; assay type: cell-based; procedure, shortened: as §3
[11] = molecular target: Transient receptor potential cation channel subfamily A member 1 (Homo sapiens) (UniProt O75762); experiment: Antagonist activity at human TRPA1 expressed in CHO cells assessed as inhibition of allyl isothiocyanate-induced 45Ca2+ uptake at 1 uM incubated for 10 mins prior to allyl isothiocyanate-challenge measured after 2 to 5 mins by liquid scintillation counting analysis; assay type: cell-based; procedure, shortened: as §3
[12] = molecular target: Transient receptor potential cation channel subfamily M member 8 (Homo sapiens, UniProt Q7Z2W7); experiment: Antagonist activity at human TRPM8 expressed in CHO cells assessed as inhibition of icilin-induced 45Ca2+ uptake incubated for 10 mins prior to icilin-challenge measured after 4 mins by liquid scintillation counting analysis; assay type: cell-based
Procedure, shortened: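 CHO cells stably expressing human TRPM8 in DMEM F-12 with 10% FBS and G418, seeded overnight. Assay buffer is DMEM F12 with 0.1% BSA and 1.8 mM CaCl2, run at 25 °C. Compound added 10 min before 45Ca2+ (5 µCi/mL final) and icilin. Wash after 4 min, lyse, count cpm. IC50 from six-point curves by nonlinear regression, at least two independent experiments.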

Rattus norvegicus [13] = experiment: Inhibition of acetone spray-induced cold allodynia in Sprague-Dawley rat chronic constriction injury model at 10 mg/kg, po after 1 hr; assay type: functional; procedure, shortened: as §4
[14] = Cmax in Sprague-Dawley rat at 10 mg/kg, po; assay type: ADME, organism-based; parameters: dose 10 mg/kg, route oral; details: in vivo; procedure, shortened: as §2
[15] = Tmax in Sprague-Dawley rat at 10 mg/kg, po; assay type: ADME, organism-based; parameters: dose 10 mg/kg, route oral; details: in vivo; procedure, shortened: as §2
[16] = molecular target: Transient receptor potential cation channel subfamily M member 8 (Rattus norvegicus, UniProt Q8R455); experiment: Antagonist activity at rat TRPM8 by 45Ca2+ uptake assay
[17] = molecular target: T1, Transient receptor potential cation channel subfamily V member 3 (Homo sapiens) (UniProt Q8NET8); experiment: Antagonist activity at human TRPV3 expressed in CHO cells assessed as inhibition of 2APB-induced 45Ca2+ uptake at 1 uM incubated for 10 mins prior to 2APB-challenge measured after 2 to 5 mins by liquid scintillation counting analysis; assay type: cell-based; procedure, shortened: as §3
T1 sequence (whole entry): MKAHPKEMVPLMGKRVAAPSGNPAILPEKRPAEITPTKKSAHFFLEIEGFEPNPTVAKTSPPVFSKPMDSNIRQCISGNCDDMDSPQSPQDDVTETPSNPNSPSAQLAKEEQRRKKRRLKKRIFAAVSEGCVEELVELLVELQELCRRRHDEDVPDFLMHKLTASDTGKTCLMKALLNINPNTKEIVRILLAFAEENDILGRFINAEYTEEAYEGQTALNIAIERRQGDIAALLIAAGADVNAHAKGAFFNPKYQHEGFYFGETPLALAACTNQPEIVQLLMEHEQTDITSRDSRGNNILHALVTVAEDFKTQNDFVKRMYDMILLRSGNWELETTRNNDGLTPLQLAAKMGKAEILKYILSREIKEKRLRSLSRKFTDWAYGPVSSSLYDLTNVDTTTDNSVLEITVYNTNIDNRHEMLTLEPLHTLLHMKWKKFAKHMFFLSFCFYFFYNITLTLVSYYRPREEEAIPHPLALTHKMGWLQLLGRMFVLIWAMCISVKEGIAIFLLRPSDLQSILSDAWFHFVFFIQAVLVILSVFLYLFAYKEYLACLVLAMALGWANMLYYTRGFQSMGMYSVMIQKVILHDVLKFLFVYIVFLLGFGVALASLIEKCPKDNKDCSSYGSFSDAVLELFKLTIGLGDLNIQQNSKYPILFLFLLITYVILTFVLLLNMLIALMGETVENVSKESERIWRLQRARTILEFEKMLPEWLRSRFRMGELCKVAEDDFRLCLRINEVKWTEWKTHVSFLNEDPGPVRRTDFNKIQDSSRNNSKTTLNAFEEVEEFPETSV

Mus musculus [18] = experiment: Inhibition of oxaliplatin-induced peripheral neuropathic pain in po dosed acetone spray-induced cold allodynia C57/BL6 mouse model assessed as inhibition of nocifensive paw licking behavior; assay type: functional, organism-based
Procedure, shortened: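 Male C57/BL6 mice (20–30 g) given oxaliplatin 3 mg/kg ip in 5% glucose and tested for cold allodynia 3 days later. Compound given po (3, 10, 30 mg/kg) 30 min before acetone spray, vehicle 0.5% MC. Nocifensive paw licking recorded. One-way ANOVA with Bonferroni test.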

Rattus norvegicus [19] = experiment: Inhibition of acetone spray-induced cold allodynia in Sprague-Dawley rat chronic constriction injury model at 10 mg/kg, po after 2 hrs; assay type: functional; procedure, shortened: as §4
[20] = Metabolic stability in Wistar rat liver microsomes assessed as compound remaining at 1 uM after 60 mins by LC/MS/MS analysis; assay type: ADME, Microsome; details: read-out: Stability; procedure, shortened: as §1
Rattus norvegicus [21] = experiment: Drug uptake in Sprague-Dawley rat at 10 mg/kg, po up to 8 hrs; assay type: ADME, organism-based; parameters: dose 10 mg/kg, route oral; details: in vivo; procedure, shortened: as §2
Rattus norvegicus [22] = experiment: Inhibition of acetone spray-induced cold allodynia in Sprague-Dawley rat chronic constriction injury model at 10 mg/kg, po after 0.5 hrs; assay type: functional; procedure, shortened: as §4

Transient receptor potential cation channel subfamily V member 1, sequence (Q8NER1 whole entry): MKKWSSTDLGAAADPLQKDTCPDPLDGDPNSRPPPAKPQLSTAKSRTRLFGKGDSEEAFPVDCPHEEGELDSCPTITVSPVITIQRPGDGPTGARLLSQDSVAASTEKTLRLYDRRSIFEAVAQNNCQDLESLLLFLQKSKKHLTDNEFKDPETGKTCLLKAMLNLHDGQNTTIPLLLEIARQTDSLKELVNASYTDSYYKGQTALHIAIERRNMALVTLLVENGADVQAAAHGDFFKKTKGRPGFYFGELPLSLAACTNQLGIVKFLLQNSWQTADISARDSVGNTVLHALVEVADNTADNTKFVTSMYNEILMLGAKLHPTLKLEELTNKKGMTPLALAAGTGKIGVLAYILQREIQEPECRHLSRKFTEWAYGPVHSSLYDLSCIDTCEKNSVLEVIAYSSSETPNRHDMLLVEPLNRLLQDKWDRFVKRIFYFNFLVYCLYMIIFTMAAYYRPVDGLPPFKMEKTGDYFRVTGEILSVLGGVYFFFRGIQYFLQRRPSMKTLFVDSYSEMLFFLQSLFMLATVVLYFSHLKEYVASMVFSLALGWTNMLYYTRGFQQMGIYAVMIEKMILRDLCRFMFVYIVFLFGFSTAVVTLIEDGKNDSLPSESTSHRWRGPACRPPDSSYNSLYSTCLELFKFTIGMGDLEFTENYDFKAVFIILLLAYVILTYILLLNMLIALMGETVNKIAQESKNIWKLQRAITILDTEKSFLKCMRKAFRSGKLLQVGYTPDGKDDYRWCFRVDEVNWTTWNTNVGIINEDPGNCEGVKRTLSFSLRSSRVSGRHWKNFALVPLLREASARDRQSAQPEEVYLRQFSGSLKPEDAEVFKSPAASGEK
Transient receptor potential cation channel subfamily A member 1 (Homo sapiens), sequence (O75762 whole entry): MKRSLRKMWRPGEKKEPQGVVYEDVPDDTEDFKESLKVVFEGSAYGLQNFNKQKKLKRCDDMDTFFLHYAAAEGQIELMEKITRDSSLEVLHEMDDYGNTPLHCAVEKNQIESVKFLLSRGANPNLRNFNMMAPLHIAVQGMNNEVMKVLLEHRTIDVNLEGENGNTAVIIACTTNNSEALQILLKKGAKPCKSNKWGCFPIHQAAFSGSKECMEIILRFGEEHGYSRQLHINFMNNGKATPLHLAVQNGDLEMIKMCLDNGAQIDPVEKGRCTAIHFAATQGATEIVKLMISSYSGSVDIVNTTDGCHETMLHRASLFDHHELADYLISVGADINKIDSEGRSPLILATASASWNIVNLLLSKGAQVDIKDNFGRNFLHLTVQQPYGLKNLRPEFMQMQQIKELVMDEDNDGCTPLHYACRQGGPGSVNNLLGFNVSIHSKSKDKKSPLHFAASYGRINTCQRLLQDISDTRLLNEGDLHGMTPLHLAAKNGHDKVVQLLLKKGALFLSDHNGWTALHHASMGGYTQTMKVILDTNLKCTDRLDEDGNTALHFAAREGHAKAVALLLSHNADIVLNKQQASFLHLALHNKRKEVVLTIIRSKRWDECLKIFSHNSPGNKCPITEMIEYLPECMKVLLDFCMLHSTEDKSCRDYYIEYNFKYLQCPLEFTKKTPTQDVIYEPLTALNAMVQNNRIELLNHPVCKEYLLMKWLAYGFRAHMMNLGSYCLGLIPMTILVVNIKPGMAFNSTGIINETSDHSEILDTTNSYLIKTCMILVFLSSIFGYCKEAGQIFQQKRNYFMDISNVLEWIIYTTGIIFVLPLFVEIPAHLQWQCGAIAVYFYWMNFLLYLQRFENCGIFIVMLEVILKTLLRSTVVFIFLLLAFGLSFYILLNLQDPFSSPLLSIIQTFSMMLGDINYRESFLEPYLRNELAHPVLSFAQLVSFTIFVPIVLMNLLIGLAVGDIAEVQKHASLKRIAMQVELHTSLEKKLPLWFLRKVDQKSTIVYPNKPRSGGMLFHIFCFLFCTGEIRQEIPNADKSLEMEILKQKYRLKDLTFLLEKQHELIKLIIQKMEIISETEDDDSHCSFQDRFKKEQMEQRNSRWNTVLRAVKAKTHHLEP
Transient receptor potential cation channel subfamily M member 8 (Homo sapiens, UniProt Q7Z2W7), sequence (Q7Z2W7 whole entry): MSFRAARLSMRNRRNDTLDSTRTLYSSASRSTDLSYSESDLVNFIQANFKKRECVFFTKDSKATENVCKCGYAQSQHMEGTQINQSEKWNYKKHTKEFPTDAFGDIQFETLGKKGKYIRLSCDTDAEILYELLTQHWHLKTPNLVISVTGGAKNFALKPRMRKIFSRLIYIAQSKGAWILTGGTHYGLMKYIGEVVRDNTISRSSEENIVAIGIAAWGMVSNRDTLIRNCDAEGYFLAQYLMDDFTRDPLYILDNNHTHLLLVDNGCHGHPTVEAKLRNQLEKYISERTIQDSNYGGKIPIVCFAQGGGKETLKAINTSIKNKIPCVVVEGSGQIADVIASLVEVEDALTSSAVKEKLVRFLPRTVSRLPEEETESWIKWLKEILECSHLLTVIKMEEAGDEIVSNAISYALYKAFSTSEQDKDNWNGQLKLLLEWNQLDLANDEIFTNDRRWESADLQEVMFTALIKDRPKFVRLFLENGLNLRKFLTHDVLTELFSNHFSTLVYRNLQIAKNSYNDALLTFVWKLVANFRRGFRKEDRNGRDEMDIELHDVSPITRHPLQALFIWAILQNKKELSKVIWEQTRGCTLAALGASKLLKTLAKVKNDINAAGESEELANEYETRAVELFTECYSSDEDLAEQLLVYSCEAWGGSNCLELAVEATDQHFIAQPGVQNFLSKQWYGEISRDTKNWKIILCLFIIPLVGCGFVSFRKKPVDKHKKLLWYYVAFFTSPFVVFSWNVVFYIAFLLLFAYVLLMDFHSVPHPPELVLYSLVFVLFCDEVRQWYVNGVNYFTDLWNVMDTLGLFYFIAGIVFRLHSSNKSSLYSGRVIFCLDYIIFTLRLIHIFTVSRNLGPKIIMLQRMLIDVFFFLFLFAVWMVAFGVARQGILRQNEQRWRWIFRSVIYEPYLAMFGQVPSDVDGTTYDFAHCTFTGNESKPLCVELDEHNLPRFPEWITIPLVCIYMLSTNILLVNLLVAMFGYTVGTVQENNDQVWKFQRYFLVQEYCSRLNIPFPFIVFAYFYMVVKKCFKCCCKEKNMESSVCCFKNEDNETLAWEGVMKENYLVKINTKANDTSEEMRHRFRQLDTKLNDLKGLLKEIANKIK
Transient receptor potential cation channel subfamily V member 4 (Homo sapiens), sequence (Q9HBA0 whole entry): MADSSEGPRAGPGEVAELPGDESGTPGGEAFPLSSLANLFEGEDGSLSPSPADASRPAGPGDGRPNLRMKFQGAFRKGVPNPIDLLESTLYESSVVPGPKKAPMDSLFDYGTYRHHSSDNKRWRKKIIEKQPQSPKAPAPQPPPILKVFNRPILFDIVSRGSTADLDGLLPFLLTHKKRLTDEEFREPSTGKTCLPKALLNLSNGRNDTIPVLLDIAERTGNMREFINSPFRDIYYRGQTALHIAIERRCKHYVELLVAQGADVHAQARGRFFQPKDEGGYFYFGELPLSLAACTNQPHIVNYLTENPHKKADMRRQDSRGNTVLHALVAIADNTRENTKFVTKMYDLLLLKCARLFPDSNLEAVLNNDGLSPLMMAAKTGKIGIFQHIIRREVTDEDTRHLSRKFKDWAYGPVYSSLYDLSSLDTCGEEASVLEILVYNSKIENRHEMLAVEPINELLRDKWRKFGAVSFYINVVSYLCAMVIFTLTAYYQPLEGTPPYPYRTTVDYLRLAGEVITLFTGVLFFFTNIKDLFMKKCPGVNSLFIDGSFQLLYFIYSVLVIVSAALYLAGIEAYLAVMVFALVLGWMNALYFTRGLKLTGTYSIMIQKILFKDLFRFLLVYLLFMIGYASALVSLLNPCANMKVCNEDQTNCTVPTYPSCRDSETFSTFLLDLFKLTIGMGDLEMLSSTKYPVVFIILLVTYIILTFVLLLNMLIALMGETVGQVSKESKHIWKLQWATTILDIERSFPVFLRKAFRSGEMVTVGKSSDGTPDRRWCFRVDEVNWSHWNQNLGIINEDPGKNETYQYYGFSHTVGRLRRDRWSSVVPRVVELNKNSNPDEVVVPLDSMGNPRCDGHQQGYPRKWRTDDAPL
Transient receptor potential cation channel subfamily M member 8 (Rattus norvegicus, UniProt Q8R455), sequence (Q8R455 whole entry): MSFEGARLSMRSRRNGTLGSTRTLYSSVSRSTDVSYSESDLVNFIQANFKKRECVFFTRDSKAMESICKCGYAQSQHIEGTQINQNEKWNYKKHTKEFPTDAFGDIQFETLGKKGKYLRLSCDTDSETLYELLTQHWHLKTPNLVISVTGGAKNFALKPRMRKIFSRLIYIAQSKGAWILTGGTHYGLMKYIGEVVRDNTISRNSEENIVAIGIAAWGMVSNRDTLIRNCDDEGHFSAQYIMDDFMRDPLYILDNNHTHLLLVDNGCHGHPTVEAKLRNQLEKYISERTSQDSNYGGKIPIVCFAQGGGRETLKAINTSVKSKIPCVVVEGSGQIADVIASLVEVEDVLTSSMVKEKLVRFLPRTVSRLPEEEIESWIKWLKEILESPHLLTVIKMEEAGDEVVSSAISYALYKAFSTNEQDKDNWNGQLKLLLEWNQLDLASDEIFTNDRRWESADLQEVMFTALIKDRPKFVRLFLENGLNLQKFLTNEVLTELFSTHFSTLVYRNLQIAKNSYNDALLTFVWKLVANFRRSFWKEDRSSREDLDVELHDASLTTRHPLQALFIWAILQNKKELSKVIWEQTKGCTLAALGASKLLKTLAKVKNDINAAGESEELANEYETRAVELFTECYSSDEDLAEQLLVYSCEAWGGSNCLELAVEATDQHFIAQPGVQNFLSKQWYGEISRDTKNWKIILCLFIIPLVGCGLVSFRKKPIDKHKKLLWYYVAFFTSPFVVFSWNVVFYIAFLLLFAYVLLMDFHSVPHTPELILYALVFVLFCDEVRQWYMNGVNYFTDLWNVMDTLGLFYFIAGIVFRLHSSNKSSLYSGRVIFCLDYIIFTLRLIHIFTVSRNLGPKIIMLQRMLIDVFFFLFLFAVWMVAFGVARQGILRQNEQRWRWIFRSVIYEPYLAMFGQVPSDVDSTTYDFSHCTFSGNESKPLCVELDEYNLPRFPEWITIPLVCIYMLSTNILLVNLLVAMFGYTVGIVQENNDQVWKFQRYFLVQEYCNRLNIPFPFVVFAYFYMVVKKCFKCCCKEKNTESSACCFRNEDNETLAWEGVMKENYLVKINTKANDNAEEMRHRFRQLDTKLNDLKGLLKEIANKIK

Which results are given for `O=C(Nc1ccc(OC(F)(F)F)cc1)N1CCC2(CC1)C[C@@H](O)c1cccc(Cl)c1O2`?
remaining at 1 h, 1 µM [1]: 72%; remaining at 1 h, 1 µM [2]: 81%; Efficacy (Mus musculus [3]): 100%; remaining at 1 h, 1 µM [4]: 67%; remaining at 1 h, 1 µM [5]: 42%; Efficacy (Mus musculus [6]): 72%; AUCt (Rattus norvegicus [7]): 4980 ng·h/mL; IC50 [8]: > 1000 nM; Efficacy (Rattus norvegicus [9]): 65%; inhibition [10]: 38.8%; inhibition [11]: 23.5%; IC50 [12]: 8.9 nM; Efficacy (Rattus norvegicus [13]): 66%; Cmax [14]: 1090 ng/mL; Tmax [15]: 1 h; IC50 [16]: 16.5 nM; inhibition [17]: 27.7%; inhibition (Mus musculus [18]): Dose-dependent effect; Efficacy (Rattus norvegicus [19]): 74%; remaining at 1 h, 1 µM [20]: 79%; Drug uptake (Rattus norvegicus [21]): Active; Efficacy (Rattus norvegicus [22]): 39%
